# From article PMC6880868 (Cancer cell, 2019)
# Experiments:
# MOLM-16 tumors = experiment: MOLM-16 xenograft efficacy; format: in vivo, NOD/SCID female mice
# Method in brief: (§1)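 NOD/SCID female mice were injected subcutaneously in 5 mg/ml Matrigel with MOLM-16 (3 × 10^6), SU-DHL-1 (1 × 10^7) or SUP-M2 (1 × 10^7) cells. At about 150 mm3, mice were size-matched and randomised. Test compound or vehicle (10% PEG400 + 90% PBS) was given on the indicated schedules. Tumours were measured 2–3 times weekly, with volume = length×width²/2. TGI was calculated from group medians.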
# [1] = Body weight and signs of toxicity in efficacy experiments; format: in vivo, mice; settings: all efficacy experiments
# Method in brief: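 Animal weights and signs of toxicity were recorded 2–3 times per week in NOD/SCID female mice with subcutaneous xenografts. Mice received test compound or vehicle (10% PEG400 + 90% PBS) on the indicated schedules.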
# MOLM-16 = experiment: 4-day CellTiter Glo cell viability assay, MOLM-16; format: cell-based; settings: Homo sapiens, MOLM16, 96 h, read-out: IC50, growth inhibition
# STAT3 [2] = biological target: T1, STAT3 (Homo sapiens, UniProt P40763); experiment: Bio-Layer Interferometry binding, STAT3
# Method in brief: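 Recombinant human STAT3 was biotinylated and binding measured by Bio-Layer Interferometry for Kd. Selectivity was taken from Kd values against other STATs.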
# Target sequence in this assay (P40763 127-688): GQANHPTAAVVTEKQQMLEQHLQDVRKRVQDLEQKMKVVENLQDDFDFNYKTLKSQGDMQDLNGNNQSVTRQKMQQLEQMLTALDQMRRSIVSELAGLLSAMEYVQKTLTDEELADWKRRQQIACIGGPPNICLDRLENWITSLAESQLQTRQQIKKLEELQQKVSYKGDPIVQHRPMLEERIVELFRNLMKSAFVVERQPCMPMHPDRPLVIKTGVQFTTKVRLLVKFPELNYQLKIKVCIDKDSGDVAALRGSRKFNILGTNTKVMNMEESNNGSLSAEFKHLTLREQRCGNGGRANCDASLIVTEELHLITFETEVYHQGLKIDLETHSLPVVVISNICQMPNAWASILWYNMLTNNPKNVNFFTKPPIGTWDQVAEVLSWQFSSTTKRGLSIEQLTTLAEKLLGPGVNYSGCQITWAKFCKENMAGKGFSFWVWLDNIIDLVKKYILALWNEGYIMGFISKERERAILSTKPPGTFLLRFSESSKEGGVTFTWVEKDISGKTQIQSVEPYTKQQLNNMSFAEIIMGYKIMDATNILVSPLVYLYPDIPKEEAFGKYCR
# [3] = tested on: c-Myc; STAT3 Y705 phosphorylation; experiment: Immunoblotting of c-Myc and pSTAT3; format: cell-based, human; settings: 0.5 μM, 24 hr
# Method in brief: (§2)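 Treated cells were lysed in cell lysis buffer, resolved by SDS-PAGE, transferred to PVDF and probed by immunoblotting.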
# SU-DHL-1 xenograft = SU-DHL-1 xenograft efficacy; format: in vivo, mice
# Method in brief: as §1
# STAT3 [4] = biological target: T1, STAT3; experiment: STAT3 protein degradation in human cells; format: cell-based
# Method in brief: as §2
# Target sequence in this assay (P40763 whole entry): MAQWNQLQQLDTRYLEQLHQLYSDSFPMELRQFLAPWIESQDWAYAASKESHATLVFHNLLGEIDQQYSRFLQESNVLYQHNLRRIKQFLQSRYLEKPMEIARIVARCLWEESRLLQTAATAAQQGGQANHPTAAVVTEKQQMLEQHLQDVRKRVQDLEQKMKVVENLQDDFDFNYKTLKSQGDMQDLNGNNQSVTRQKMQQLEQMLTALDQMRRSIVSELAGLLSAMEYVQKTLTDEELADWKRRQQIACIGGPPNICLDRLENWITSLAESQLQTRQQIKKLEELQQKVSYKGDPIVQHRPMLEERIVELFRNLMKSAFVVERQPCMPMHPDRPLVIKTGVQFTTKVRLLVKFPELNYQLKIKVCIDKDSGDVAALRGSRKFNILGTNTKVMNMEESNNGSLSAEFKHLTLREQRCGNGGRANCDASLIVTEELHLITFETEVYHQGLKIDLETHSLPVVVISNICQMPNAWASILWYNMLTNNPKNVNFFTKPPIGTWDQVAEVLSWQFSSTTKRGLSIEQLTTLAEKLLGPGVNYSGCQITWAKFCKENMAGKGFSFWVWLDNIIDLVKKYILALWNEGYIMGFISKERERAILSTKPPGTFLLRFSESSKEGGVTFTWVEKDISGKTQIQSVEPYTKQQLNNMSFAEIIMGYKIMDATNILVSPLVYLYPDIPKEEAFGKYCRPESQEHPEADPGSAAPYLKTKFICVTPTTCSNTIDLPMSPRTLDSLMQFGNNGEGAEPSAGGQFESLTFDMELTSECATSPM
# [5] = Pharmacokinetics in tumor-bearing mice; format: in vivo, NOD/SCID female mice; settings: single i.v. dose 25 mg/kg; 1, 3 and 6 hr
# Method in brief: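 In NOD/SCID female mice with subcutaneous MOLM-16 xenografts, mice were dosed i.v. Blood and tissues were collected at the indicated times, and drug levels were measured by a pharmacokinetics core.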
# [6] = tested on: ~5500 proteins quantified in each cell line; experiment: Multiplexed quantitative proteomics in cell lines; format: cell-based, human; settings: 10 μM, 2.5 hr, three cell lines, p≤0.05
# Method in brief: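 Cells were exposed to test compound, then analysed by multiplexed quantitative proteomics. Significance was assessed by Student's t-test.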
# [7] = tested on: STAT1, STAT4 and other STATs; experiment: Degradation of other STAT proteins in cells; format: cell-based, human
# Method in brief: as §2
# STAT6 = STAT6 (Homo sapiens, UniProt P42226); experiment: Bio-Layer Interferometry binding, STAT6
# STAT6, sequence (P42226 113-658): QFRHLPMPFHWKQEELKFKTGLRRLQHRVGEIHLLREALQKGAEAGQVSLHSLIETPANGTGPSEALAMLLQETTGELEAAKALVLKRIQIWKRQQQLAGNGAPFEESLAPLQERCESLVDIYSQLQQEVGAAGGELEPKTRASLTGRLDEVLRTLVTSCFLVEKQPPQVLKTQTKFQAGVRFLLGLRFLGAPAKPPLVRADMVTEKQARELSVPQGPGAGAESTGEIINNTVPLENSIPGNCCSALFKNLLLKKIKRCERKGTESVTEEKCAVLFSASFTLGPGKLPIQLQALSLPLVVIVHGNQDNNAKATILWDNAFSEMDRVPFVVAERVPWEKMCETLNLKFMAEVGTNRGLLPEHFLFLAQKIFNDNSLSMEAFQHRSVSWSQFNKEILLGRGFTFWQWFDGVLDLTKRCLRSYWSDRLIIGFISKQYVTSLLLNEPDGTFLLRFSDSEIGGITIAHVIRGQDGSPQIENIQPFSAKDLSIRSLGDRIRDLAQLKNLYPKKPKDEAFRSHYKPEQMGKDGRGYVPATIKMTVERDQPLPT
# Method in brief: (§3)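 Purified recombinant human STAT proteins were biotinylated, then direct binding of the test compound was measured by Bio-Layer Interferometry to give Kd.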
# SU-DHL-1 = experiment: RNA-seq analysis, SU-DHL-1; format: cell-based, human; settings: SU-DHL-1, 24 hr
# STAT3 [8] = biological target: T1, STAT3; experiment: Pharmacodynamics: STAT3 protein in xenograft tumors; format: in vivo, NOD/SCID mice bearing human xenograft tumors
# Target sequence in this assay (P40763 whole entry): as the sequence (P40763 whole entry) above
# STAT4 = STAT4 (Homo sapiens, UniProt Q14765); experiment: Bio-Layer Interferometry binding, STAT4
# STAT4, sequence (Q14765 133-705): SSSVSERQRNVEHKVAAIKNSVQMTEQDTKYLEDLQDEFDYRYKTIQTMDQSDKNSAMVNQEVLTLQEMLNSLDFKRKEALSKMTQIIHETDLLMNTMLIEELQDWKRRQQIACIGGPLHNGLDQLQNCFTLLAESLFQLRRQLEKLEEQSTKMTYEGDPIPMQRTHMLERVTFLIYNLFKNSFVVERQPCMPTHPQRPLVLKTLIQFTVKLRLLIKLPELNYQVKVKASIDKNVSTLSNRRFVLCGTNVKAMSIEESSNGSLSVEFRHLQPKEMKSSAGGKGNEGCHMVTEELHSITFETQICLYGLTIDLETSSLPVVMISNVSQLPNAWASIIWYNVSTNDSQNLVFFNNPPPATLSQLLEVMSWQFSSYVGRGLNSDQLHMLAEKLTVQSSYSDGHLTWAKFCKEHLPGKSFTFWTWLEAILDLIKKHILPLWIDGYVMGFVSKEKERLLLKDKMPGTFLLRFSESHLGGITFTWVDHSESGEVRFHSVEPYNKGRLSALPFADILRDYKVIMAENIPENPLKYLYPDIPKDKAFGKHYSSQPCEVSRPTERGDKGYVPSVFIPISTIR
# Method in brief: as §3
# SUP-M2 tumor = experiment: SUP-M2 xenograft efficacy; format: in vivo, mice
# Method in brief: as §1
# [9] = 100 mg/kg weekly or 50 mg/kg twice weekly for 4 weeks
compound,measurement,setting,value
"NC(=O)CC[C@H](NC(=O)[C@@H]1CC[C@@H]2CCN(C(=O)CCCCCC#Cc3cccc4c3CN(C3CCC(=O)NC3=O)C4=O)C[C@H](NC(=O)c3cc4cc(C(F)(F)P(=O)(O)O)ccc4[nH]3)C(=O)N21)C(=O)NC(c1ccccc1)c1ccccc1 (stereo partly drawn) [SD-36, ((2-(((5S,8S,10aR)-8-(((S)-5-amino-1-(benzhydrylamino)-1,5-dioxopentan-2-yl)carbamoyl)-3-(8-(2-(2,6-dioxopiperidin-3-yl)-1-oxoisoindolin-4-yl)oct-7-ynoyl)-6-oxodecahydropyrrolo[1,2-a][1,5]diazocin-5-yl)carbamoyl)-1H-indol-5-yl)difluoromethyl)phosphonic acid]",persistence of regression after cessation of treatment,MOLM-16 tumors; [9],at least 2 weeks
same,tumor response,MOLM-16 tumors; [9],complete tumor regression
same,tumor growth,MOLM-16 tumors; 25 and 50 mg/kg weekly for 4 weeks,effectively inhibited tumor growth
same,weight loss or other signs of toxicity,[1],no significant weight loss
same,IC50,MOLM-16,35 nM
same,Kd,STAT3 [2],~50 nM
same,binding selectivity for STAT3 over STAT1 and STAT4,STAT3 [2]; BLI Kd,approximately 20 fold
same,expression of c-Myc,[3],reduced
same,tumor growth inhibited compared to the vehicle control,SU-DHL-1 xenograft; 50 mg/kg weekly,50%
same,tumor response,"SU-DHL-1 xenograft; 100 mg/kg on day 1, 3 and 5 per week",complete tumor regression
same,tumor response,SU-DHL-1 xenograft; 100 mg/kg weekly,rapid and complete tumor regression
same,tumors completely regressed,"SU-DHL-1 xenograft; 100 mg/kg weekly, after 2 doses, by day 12",7 out of 7
same,mice with no tumor returning,"SU-DHL-1 xenograft; 100 mg/kg weekly, day 122, >100 days after the last dosing",6 out of 7
same,tumor growth,"SU-DHL-1 xenograft; 25 and 50 mg/kg on day 1, 3 and 5 per week",effectively inhibited tumor growth
same,tumor volume reduced,"SU-DHL-1 xenograft; single dose 100 mg/kg, day 6",80%
same,STAT3 protein depleted,"STAT3 [4]; DEL, 250 nM, 7 hr",> 50%
same,STAT3 protein depleted,"STAT3 [4]; KI-JK, 250 nM, 7 hr",> 50%
same,levels of activated pSTAT3 (Y705),"STAT3 [4]; MOLM-16, 0.25 μM",effectively reduced
same,STAT3 protein depleted,"STAT3 [4]; MOLM-16, 250 nM, 4 hr",> 90%
same,cellular STAT3 protein in SD-36 insensitive cell lines,STAT3 [4]; SD-36 insensitive cell lines,effectively depleted
same,STAT3 protein depleted,"STAT3 [4]; SU-DHL-1, 250 nM, 7 hr",> 50%
same,hook effect,"STAT3 [4]; concentrations as high as 10 μM, all cell lines tested",not observed
same,levels of STAT3 protein in PBMCs,"STAT3 [4]; human PBMCs, 24 hr",potently and effectively reduced
same,"drug exposure in plasma, tumor tissues and several organs",[5],good drug exposure
same,proteome-wide selectivity,[6],STAT3 was the only protein whose level was significantly decreased by ≥2-fold
same,effect on other STATs,[7]; MOLM-16 and SU-DHL-1 cells,without effect on other STATs
same,"degradation of STAT1, STAT4 and other STATs","[7]; human PBMCs, 24 hr",failed to degrade
same,Kd,STAT6,> 10000 nM
same,genes down-regulated by ≥2-fold (p≤0.05),SU-DHL-1,701 genes
same,genes up-regulated by ≥2-fold (p≤0.05),SU-DHL-1,726 genes
same,"STAT3 protein level in MOLM-16 tumors, of controls",STAT3 [8]; 4 days after a single dose,< 50%
same,depletion of STAT3 protein in MOLM-16 and SU-DHL-1 tumors,"STAT3 [8]; single dose, 6 hr",near-complete depletion
same,persistence of near-complete STAT3 depletion,"STAT3 [8]; single dose, MOLM-16 and SU-DHL-1 tumors",> 24 h
same,duration of reduced STAT3 protein level,STAT3 [8]; single i.v. dose,> 4 days
same,STAT3 protein depleted in MOLM-16 tumors,"STAT3 [8]; single i.v. dose 25 mg/kg, 1 hr",> 80%
same,Kd,STAT4,1000 to 2000 nM
same,tumor growth,SUP-M2 tumor; 50 mg/kg three times per week,completely inhibited tumor growth
same,tumor response,"SUP-M2 tumor; 100 mg/kg three times per week, tumor free until day 30",Complete tumor regression
same,tumors with complete tumor regression,"SUP-M2 tumor; 100 mg/kg twice a week for 3 weeks, day 29",5 out of 7
